Results of several laboratories.
Protocols differ between the studies behind these lines.
UGT2B7: UDP-glucuronosyltransferase 2B7 (UGT2B7, Homo sapiens, UniProt P16662)

Cl.Cl.O=C(CCN1CCCCC1)c1ccc(-c2ccc(C(=O)CCN3CCCCC3)cc2)cc1  MRT(0-t) (Sprague-Dawley rat, plasma; oral, 100 mg/kg): 12.2 h
CSCC[C@H](NC(=O)COCCOCCNC(=O)COCCOCCNC(=O)CC[C@H](NC(=O)CCCCCCCCCCCCCCCCC(=O)O)C(=O)O)C(=O)N[C@H]1CSSC[C@@H](C(=O)NCC(=O)N[C@@H](CO)C(=O)NCC(=O)N[C@@H](CO)C(=O)N[C@@H](CC(=O)O)C(=O)N[C@@H](Cc2ccc(O)cc2)C(=O)N[C@@H](CCCCN)C(=O)N[C@@H](CC(=O)O)C(=O)N[C@@H](CC(=O)O)C(=O)N[C@@H](CC(=O)O)C(=O)N[C@@H](CC(=O)O)C(=O)N[C@@H](CCCCN)C(N)=O)NC(=O)[C@H](Cc2ccccc2)NC(=O)[C@@H]2CCCN2C(=O)[C@H](Cc2c[nH]c3ccccc23)NC(=O)[C@H](CC(C)C)NC(=O)[C@H](CCSC)NC(=O)[C@H](Cc2c[nH]cn2)NC(=O)[C@H](Cc2ccccc2)NC(=O)[C@H](Cc2c[nH]cn2)NC(=O)[C@H]([C@@H](C)O)NC(=O)[C@H](Cc2ccccc2)NC1=O  MRT (male Sprague-Dawley rat, plasma; intravenous): 13.7 h
O=C(O)c1cn(Cc2ccc(F)cc2)c2ccccc12  Km (UGT2B7; enzyme activity, substrate): 61.5 µM
C[C@@H](c1ccc2nccn2c1)n1nnc2ncc(-c3cnn(C)c3)nc21  Tmax (human, plasma; oral, 600 mg): 4 h
C=C1CC[C@@H]2[C@](C)(CO)[C@H](O)CC[C@@]2(C)[C@@H]1/C=C/C1=CCOC1=O  Ki (UGT2B7; enzyme activity, inhibitor): 6.9 µM
Cc1ncc2n1-c1ccc(Cl)cc1C(c1ccccc1F)=NC2  Tmax (human, plasma; oral, 2 mg, single dose): 0.67 h
CN(C)CCc1c[nH]c2ccccc12  Tmax (human, plasma; intravenous, 9 mg, healthy volunteers, infusion): 0.16 h
Cc1ncc2n1-c1ccc(Cl)cc1C(c1ccccc1F)=NC2  Tmax (human, plasma; intravenous, 3 µg, single dose): 0.0333 h
CC(=C/C=C/C(C)=C/C(=O)O)/C=C1\CCCc2ccccc21  Tmax (human, plasma; oral, 20 mg, single dose, fasted, healthy volunteers): 2.88 h
O=C1[O][Pt]2([NH][C@@H]3CCCC[C@H]3[NH]2)[O]C1=O (relative stereo)  MRT (cynomolgus monkey, plasma; oral, 10 mg/kg): 19.7 h
C=C1CCC2C(C)(CO)C(=O)CCC2(C)C1C=CC1=CCOC1=O (centres unmarked)  Ki (UGT2B7; enzyme activity, inhibitor): 13.7 µM
N=C(N)NCCC[C@@H](NC(=O)[C@@H](N)Cc1ccccc1)C(=O)N[C@@H](Cc1ccccc1)C(=O)N[C@@H](CCCCN)C(N)=O  Tmax (human, plasma; subcutaneous, 15 mg, patients): 0.75 h
COc1ccc(C[C@@H]2NC(=O)[C@H]([C@@H](C)O)NC(=O)[C@@H]3[C@@H]4CCN3C(=O)[C@@H]3Cc5cn(c6ccc(F)cc56)CCCCCCN(Cc5ccc(cc5)CCNC(=O)[C@]5(C)CCCN5C2=O)C(=O)CCC(=O)N[C@@H](C)C(=O)N[C@H](CNC(=O)CCCCC[N+](C)(C)C)C(=O)N[C@@H](Cc2cccc(c2)CNC(=O)CO4)C(=O)N3)cc1  Tmax (human, plasma; oral, 200 mg, single dose): 14.5 h
CC(Cc1ccccc1)NCCn1cnc2c1c(=O)n(C)c(=O)n2C (centres unmarked)  inhibition (Voltage-gated inwardly rectifying potassium channel KCNH2 (KCNH2, Homo sapiens, UniProt Q12809); ligand displacement, radioligand; 10 µM): -4%
